ChEMBL document CHEMBL1275302, “Synthesis and in vitro antiproliferative activity of 5-alkyl-12(H)-quino[3,4-b] [1,4]benzothiazinium salts” (Eur J Med Chem, 2010)
Converted amounts (≈) assume the structure as drawn. The source made the active and inactive calls. The rule behind the calls is not given here.

Tests used:
Assay type in all cases: functional, cell-based
[1] = tested on: Lewis lung carcinoma cell line; experiment: Antiproliferative activity against mouse LLC cells after 24 hrs by MTS assay
Outline: (§1)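 Cells kept at 37 °C, 5% CO2; seeded 1 × 10⁴ cells/well in D-MEM with 12% FCS, streptomycin and penicillin. After 24 h (about 80% confluent), aqueous stocks (DMSO added if needed) diluted in medium and added at various concentrations, 12 or 24 h incubation. Cells washed in PBS, resuspended in Phenol Red-free DMEM with MTS; formazan absorbance read. Survival as % of control; mean ± SD of three experiments; IC50 determined.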

HCT-116 [2] = experiment: Antiproliferative activity against human HCT116 cells after 24 hrs by MTS assay; conditions: HCT-116, 24 h; outline: as §1
HCT-116 [3] = experiment: Antiproliferative activity against human HCT116 cells at 0.1 to 100 ug/ml after 24 hrs by MTS assay; outline: as §1
[4] = tested on: Lewis lung carcinoma cell line; experiment: Antiproliferative activity against mouse LLC cells at 0.1 to 100 ug/ml after 24 hrs by MTS assay; outline: as §1

Row | IC50 [1] [µg/mL] | IC50 (HCT-116 [2]) [µg/mL] | Structure (SMILES) | Activity (HCT-116 [3]) | Activity [4]
1 | 8.9 | 5.1 | C[n+]1cc2c(c3ccccc31)Nc1ccc(N)cc1S2.[Cl-] |  | 
2 | 4.7 | 2.2 | C[n+]1cc2c(c3ccccc31)Nc1cc(N)ccc1S2.[Cl-] |  | 
3 |  |  | C[n+]1cc2c(c3ccccc31)Nc1c(N)cccc1S2 | inactive | inactive
4 | 2.3 | 7.8 | C[n+]1cc2c(c3ccccc31)Nc1ccccc1S2.[Cl-] |  | 
5 | 17.1 | 19.6 | CCCCCCCCCC[n+]1cc2c(c3ccccc31)Nc1ccccc1S2.[Br-] |  | 
6 | 7.2 | 6.7 | C[n+]1cc2c(c3ccccc31)Nc1ccc(O)cc1S2.[Cl-] |  | 
7 | 5.7 | 7.6 | C[n+]1cc2c(c3ccccc31)Nc1cc(O)ccc1S2.[Cl-] |  | 
8 | 3.7 (≈ 6.81 µM) | 3.3 (≈ 6.07 µM) | COc1cccc2c1C(=O)c1c(O)c3c(c(O)c1C2=O)C[C@@](O)(C(=O)CO)C[C@@H]3O[C@H]1C[C@H](N)[C@H](O)[C@H](C)O1 [DOXORUBICIN] |  | 
9 | 6.5 | 6.9 | C[n+]1cc2c(c3ccccc31)Nc1ccc(Br)cc1S2.[Cl-] |  | 
10 | 6.4 | 6.7 | C[n+]1cc2c(c3ccccc31)Nc1ccc(F)cc1S2.[Cl-] |  | 
11 |  |  | C[n+]1cc2c(c3ccccc31)Nc1c(O)cccc1S2 | inactive | inactive
12 | 5.4 | 7.4 | C[n+]1cc2c(c3ccccc31)Nc1ccc(Cl)cc1S2.[Cl-] |  | 
13 | 14 | 14.4 | CCCC[n+]1cc2c(c3ccccc31)Nc1ccccc1S2.[Br-] |  | 
14 | 13.2 | 17.2 | C[n+]1cc2c(c3ccccc31)Nc1cccnc1S2.[Cl-] |  | 
15 | 8.8 | 4.4 | Cc1ccc2c(c1)Sc1c[n+](C)c3ccccc3c1N2.[Cl-] |  | 
16 |  |  | Cc1cccc2c1Nc1c(c[n+](C)c3ccccc13)S2 | inactive | inactive
